Calls of active or inactive are those of the source. The calls are words filed in the database; no cut-off is given here.

Series [1] concerns the target T1, 2-Hydroxyacid oxidase 1 (Homo sapiens) (UniProt Q9UJM8).
T1 sequence (whole entry): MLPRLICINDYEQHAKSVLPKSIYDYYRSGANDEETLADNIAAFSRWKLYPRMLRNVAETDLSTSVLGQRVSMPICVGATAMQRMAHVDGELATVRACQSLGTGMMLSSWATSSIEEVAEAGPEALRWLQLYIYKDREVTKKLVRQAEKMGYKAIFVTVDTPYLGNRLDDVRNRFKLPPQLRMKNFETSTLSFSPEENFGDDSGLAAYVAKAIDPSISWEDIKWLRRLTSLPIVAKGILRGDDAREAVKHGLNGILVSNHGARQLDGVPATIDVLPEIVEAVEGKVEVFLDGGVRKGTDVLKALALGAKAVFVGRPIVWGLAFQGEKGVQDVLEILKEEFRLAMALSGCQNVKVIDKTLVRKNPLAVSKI
Description: Non-competitive mixed inhibition of N-terminal His-tagged human recombinant glycolate oxidase expressed in Escherichia coli BL21 (DE3) cells assessed as decrease in Vmax with increase in apparent Km using glycolate as substrate upto 60 microM.

Series [2] concerns the target T1, 2-Hydroxyacid oxidase 1 (Homo sapiens). Description: Reversible inhibition of N-terminal His-tagged human recombinant glycolate oxidase expressed in Escherichia coli BL21 (DE3) cells assessed as enzyme recovery using glycolate as substrate at 10 times of IC50 concentration preincubated for 30 mins followed by substrate addition and measured every 60 sec for 15 mins by jump-dilution based Amplex red and horseradish peroxidase fluorescence assay. To be noted: time 45.0 min.

In series [3] the target is T2, 2-Hydroxyacid oxidase 1 (Homo sapiens, UniProt Q9UJM8).
T2 sequence (Q9UJM8 whole entry): T1 sequence (whole entry)
Description: Non-competitive mixed inhibition of N-terminal His-tagged human recombinant glycolate oxidase expressed in Escherichia coli BL21 (DE3) cells assessed as inhibition constant using varying concentration of glycolate as substrate measured every 60 sec for 15 mins by Amplex red and horseradish peroxidase based fluorescence assay.

Series [4] concerns the target L-lactate dehydrogenase B chain (Homo sapiens, UniProt P07195). Description: Inhibition of human recombinant LDHB using pyruvate as substrate preincubated for 10 mins followed by substrate addition and measured every 60 sec for 10 mins in the presence of NADH by fluorescence assay.
In series [5] the test system is Hepatocyte. Description: Cytotoxicity against hyperoxaluric-primary hepatocyte isolated from Grhpr-knockdown PH2 C57BL/6 mouse assessed as cell death at 10 uM by MTS assay. The format is toxicity, cell-based. As to conditions: hepatocytes, Grhpr-knockdown PH2 (primary hyperoxaluria type 2). In outline:
(§1)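 Primary hepatocytes from Agxt1-/- (PH1, 5 mM glycolate), Grhpr-/- (PH2, 10 mM glycolate) or Hoga1-/- (PH3, 10 mM hydroxyproline) mice, incubated with inhibitor at 10 μM; viability followed through the oxalate assay by MTS tetrazolium method.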
(In general: Tetrazolium dyes change colour on reduction, which living cells bring about.)

The subject of series [6] is Hepatocyte. Description: Inhibition of GO/LDHA in hyperoxaluric-primary hepatocyte isolated from Grhpr-knockdown PH2 C57BL/6 mouse assessed as relative oxalate output at 10 uM measured at 48 hrs in the presence of glycolate relative to control. The format is cell-based. The method, boiled down:
(§2)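 Grhpr-/- mouse primary hepatocytes cultured with 10 mM glycolate, inhibitor at 10 μM; extracellular oxalate determined colorimetrically at 24 and 48 h post-treatment, expressed relative to untreated medium (RO); negative RO means below detection limit; three/four replicates, mean ± SD.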

In series [7] the test system is Hepatocyte. Description: Inhibition of GO/LDHA in hyperoxaluric-primary hepatocyte isolated from Hoga1-knockdown PH3 C57BL/6 mouse assessed as relative oxalate output at 10 uM measured at 24 hrs in the presence of hydroxyproline relative to control. The format is cell-based. The method, boiled down:
(§3)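 Hoga1-/- mouse primary hepatocytes challenged with 10 mM hydroxyproline, inhibitor 10 μM; extracellular oxalate measured by colorimetric kit 24 and 48 h after dosing, given as ratio to oxalate without inhibitor; negative values are below detection limit; mean of three/four replicates ± SD.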

For series [8], the target named is T3, L-lactate dehydrogenase A chain (Homo sapiens, UniProt P00338). Description: Non-competitive inhibition of human recombinant LDHA assessed as inhibition constant using varying concentration of pyruvate as substrate preincubated for 10 mins followed by substrate addition and measured every 60 sec for 10 mins in the presence of NADH by fluorescence assay.
Series [9] deals with T3, L-lactate dehydrogenase A chain. Description: Inhibition of human recombinant LDHA using pyruvate as substrate preincubated for 10 mins followed by substrate addition and measured every 60 sec for 10 mins in the presence of NADH by fluorescence assay.
Series [10] deals with T4, 2-Hydroxyacid oxidase 1 (Mus musculus, UniProt Q9WU19).
T4 sequence (Q9WU19 whole entry): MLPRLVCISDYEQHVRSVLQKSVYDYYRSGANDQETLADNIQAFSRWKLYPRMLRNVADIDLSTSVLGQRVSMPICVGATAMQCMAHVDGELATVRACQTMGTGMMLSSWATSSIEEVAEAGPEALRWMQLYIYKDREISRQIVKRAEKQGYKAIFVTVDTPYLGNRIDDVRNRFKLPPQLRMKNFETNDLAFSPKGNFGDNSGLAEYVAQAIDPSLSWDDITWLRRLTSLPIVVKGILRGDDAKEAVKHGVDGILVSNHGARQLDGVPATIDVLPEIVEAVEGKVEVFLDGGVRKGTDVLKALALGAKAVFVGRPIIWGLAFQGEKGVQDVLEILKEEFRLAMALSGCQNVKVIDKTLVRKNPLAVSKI
Description: Inhibition of N-terminal His-tagged mouse recombinant glycolate oxidase expressed in Escherichia coli BL21 (DE3) cells using glycolate as substrate preincubated for 10 mins followed by substrate addition and measured after 10 mins by Amplex red and horseradish peroxidase based fluorescence assay.

The species entered for another series is Homo sapiens. Description: Ratio of Ki for Non-competitive inhibition of human recombinant LDHB to Ki for non-competitive inhibition of human recombinant LDHA.
For series [11], the system named is Hepatocyte. Briefly: Inhibition of GO/LDHA in hyperoxaluric-primary hepatocyte isolated from Hoga1-knockdown PH3 C57BL/6 mouse assessed as relative oxalate output at 10 uM measured at 48 hrs in the presence of hydroxyproline relative to control. Format: cell-based. The method, boiled down: as §3
For series [12], the system named is Hepatocyte. Description: Cytotoxicity against hyperoxaluric-primary hepatocyte isolated from Agxt1-knockdown PH1 C57BL/6 mouse assessed as cell death at 10 uM by MTS assay. The format is toxicity, cell-based. To be noted: hepatocytes, Agxt1-knockdown PH1, 10 µM. The method, boiled down:
as §1

The subject of series [13] is Hepatocyte. Briefly: Inhibition of GO/LDHA in hyperoxaluric-primary hepatocyte isolated from Grhpr-knockdown PH2 C57BL/6 mouse assessed as relative oxalate output at 10 uM measured at 24 hrs in the presence of glycolate relative to control. Format: cell-based. The method, boiled down:
as §2

Series [14] deals with Hepatocyte. Briefly: Inhibition of GO/LDHA in hyperoxaluric-primary hepatocyte isolated from Agxt1 knockdown PH1 C57BL/6 mouse assessed as relative oxalate output at 10 uM measured at 24 hrs in the presence of glycolate relative to control. The format is cell-based. In outline:
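Agxt1-/- mouse primary hepatocytes cultured with 5 mM glycolate, inhibitor at 10 μM; extracellular oxalate measured by colorimetric kit 24 and 48 h after inhibitor addition; relative oxalate = oxalate with inhibitor over oxalate without inhibitor; negative values mean below detection limit; mean of three/four replicates ± SD.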

For another series, the system named is HEK293. Description: Cytotoxicity against HEK293 cells assessed as reduction in cell viability upto 50 uM measured after 48 hrs by MTT assay. The format is toxicity, cell-based. To be noted: human, hek293, 48 h.
The target of series [15] is T1, 2-Hydroxyacid oxidase 1 (Homo sapiens). Briefly: Reversible inhibition of N-terminal His-tagged human recombinant glycolate oxidase expressed in Escherichia coli BL21 (DE3) cells assessed as enzyme recovery using glycolate as substrate at 100 times of IC50 concentration preincubated for 30 mins followed by substrate addition and measured every 60 sec for 15 mins by jump-dilution based Amplex red and horseradish peroxidase fluorescence assay. As to conditions: time 45.0 min.

The target in series [16] is T3, L-lactate dehydrogenase A chain. Briefly: Non-competitive inhibition of human recombinant LDHA assessed as decrease in Vmax with no effect on Km using pyruvate as substrate upto 20 uM.

Sequence of L-lactate dehydrogenase B chain (P07195 whole entry): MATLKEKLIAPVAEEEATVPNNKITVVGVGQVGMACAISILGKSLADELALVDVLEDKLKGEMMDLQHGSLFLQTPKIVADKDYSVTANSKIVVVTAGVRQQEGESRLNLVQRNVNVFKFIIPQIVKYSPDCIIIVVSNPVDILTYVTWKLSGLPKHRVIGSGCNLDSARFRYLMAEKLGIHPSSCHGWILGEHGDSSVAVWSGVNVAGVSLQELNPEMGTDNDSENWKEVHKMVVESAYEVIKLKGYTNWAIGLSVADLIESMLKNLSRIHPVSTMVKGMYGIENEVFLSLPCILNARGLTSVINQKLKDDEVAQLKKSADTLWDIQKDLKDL

Take `N.N.O=C(O)c1cc(-c2ccc(CN(Cc3ccccc3)Cc3ccc(-c4ccc(O)c(C(=O)O)c4)o3)o2)ccc1O`: the inhibition result in [1], in series [2], in series [15] and in series [16] was “Active” each time. Besides, the Ki (in general, a measure of affinity in units of concentration, obtained from inhibition or displacement) came out at 2300 nM at 2-Hydroxyacid oxidase 1 [3] and 90 nM in series [8]. Besides, the IC50 (usually the concentration that inhibits the measured activity by half) in [4] worked out at 200 nM; in series [9], 400 nM; on 2-Hydroxyacid oxidase 1 [10] it was 1800 nM. The Activity result with Hepatocyte [5], with Hepatocyte [12] and in the series with HEK293 was “Non-Toxic” in each case. Moreover, the fold change (FC) was determined as 0.76 in the series with Hepatocyte [6]; 0.41 with Hepatocyte [7]; 0.47 with Hepatocyte [11]; 0.59 in the series with Hepatocyte [13]; 0.66 in the series with Hepatocyte [14]. The Ratio in the series listed under Homo sapiens came to 8.

The values above are taken from ChEMBL document CHEMBL5120856, “New salicylic acid derivatives, double inhibitors of glycolate oxidase and lactate dehydrogenase, as effective agents decreasing oxalate production” (Eur J Med Chem, 2022).
